RAM inhibit: inhibitors of the yeast RAM network, primary screen, dse1pr::URA3 reporter, 5-FOA selection. actives 1.8% (n = 190,000). S. cerevisiae dse1pr::URA3 reporter, 5-FOA growth OD615, 2 d; analog-sensitive cbk1-as2 kinase mutant strain. inhibition, % at 50 µM;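 active = inhibition above a set limit, 3 SD over mean compound inhibition, cut at about 8.4% in these data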;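 also: 0% = DMSO-only wells with no growth and 100% = 10 µM 1-NA-PP1 full growth; inhibition rescues growth on 5-FOA so higher OD means more RAM inhibition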
Yeast lifespan up: compounds extending yeast replicative lifespan, primary screen, S. cerevisiae, OD615 | S. cerevisiae growth with nicotinamide; deaD strain in restrictive glucose medium | inhibition of the nicotinamide effect, % at 10 µM | actives 0.68% (n = 130,000) | AID 775, 2007;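 active = inhibition above a set limit, placed 3 SD over the median of all compounds, cut at about 26% in these data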;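 also: 0% = nicotinamide-treated wells and 100% = cells grown without nicotinamide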
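Assay system: engineered S. cerevisiae DeaD replicative-lifespan strain, galactose-grown log-phase cells; Buffer or medium: CSMM-D glucose medium, restrictive; Probe or stimulus: nicotinamide 1.5 mM; Compound: single dose 10 µM compound, 0.25% DMSO; Schedule: 4 h preincubation then 48 h treatment at 30 °C; Technique: OD615 measurement.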
sdo1 growth: growth rescue of sdo1-depleted yeast, primary screen, S. cerevisiae, bone marrow failure model. z-score at 10 µM. AID 817, 2007. actives 0.21% (n = 140,000). S. cerevisiae sdo1-depleted JHY4D growth rescue, OD600 30 h; active compounds read high; pdr5 snq2 efflux-pump mutant strain;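 active = z-score above 3 at both the 24 hr and the 30 hr optical density reads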;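 also: z-score against mean and SD of all compound wells on the same plate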
Measles CPE: compounds protecting cells from measles virus cytopathic effect, primary screen, measles RdRp inhibitor project, single point, MLSMR library, absorbance; Measles virus-infected cells, CPE protection; protection (pct of control), % at 4 µM; actives 1.5% (n = 140,000); AID 841, 2007; in the data active = protection mostly above about 24%, no sharp cut-off; inactive = mostly below about 26%
Yeast growth inh: growth inhibitors of yeast BB579 in restrictive medium, primary screen, yeast lifespan-shortening project, S. cerevisiae | OD615, 48 h | actives 0.51% (n = 140,000) | inhibition, % at 10 µM;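 active = inhibition above a set limit, 3 SD over the mean compound inhibition, cut at about 44% in these data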
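Test system: Saccharomyces cerevisiae DeaD strain BB579, replicative lifespan model yeast | Buffer or medium: Restrictive CSMM-D medium | Doses: One dose, 10 µM compound with 0.25% DMSO | Incubation: 48 h exposure, 30 °C | Detection: Culture absorbance at 615 nm | Control set: Amphotericin B at 10 µg/mL as positive control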
An asterisk follows results filed as active. An excerpt weighted towards active compounds, which were near 3.8% of everything screened.

C=CCSc1nnc(NC(=O)c2nc(SCC)ncc2Cl)s1 was read as RAM inhibit 8.4*, Yeast lifespan up 9.3, sdo1 growth -1.57, Measles CPE 11.5 and Yeast growth inh -5.8.
For O=[N+]([O-])c1cc(S(=O)(=O)N2CCCCC2)ccc1NCCN1CCOCC1 the results were RAM inhibit 1.1.
Screening Cc1cc(C(C)(C)C)cc(S(=O)(=O)Nc2ccc(O)c(C(=O)O)c2)c1C returned RAM inhibit -0.1, Yeast lifespan up -3.9, sdo1 growth 0.37, Measles CPE 36.0* and Yeast growth inh -14.3.
O=C(COc1ccccc1)n1nc(-c2ccc(Cl)cc2)nc1NCc1ccco1 was read as RAM inhibit 7.4, Yeast lifespan up -6.5, sdo1 growth 0.33, Measles CPE 39.9* and Yeast growth inh -76.7.
For C=CCNC(=O)COc1ccc(Br)cc1Cl the results were RAM inhibit -0.2, Yeast lifespan up -6.8, sdo1 growth 0.61, Measles CPE 10.5 and Yeast growth inh -10.3.
Screening O=C(CSc1ncnc2c1oc1ccccc12)OCc1ccccc1 returned RAM inhibit 8.8*, Yeast lifespan up -8.3, sdo1 growth -0.8, Measles CPE 7.8 and Yeast growth inh -71.1.
For Cc1ccc(O)c(C(=O)c2cnc3c(c2)COc2ccc(C)cc2-3)c1 the results were RAM inhibit 8.7*, sdo1 growth -0.69, Measles CPE 20.9 and Yeast growth inh -37.7.
`CC(C)CC(=O)c1c[nH]c(C(=O)N2CCN(Cc3ccccc3)CC2)c1` gave RAM inhibit 0.2.
For Cc1cc(C)n(-c2nnc(C)n2/N=C/c2cc(Br)ccc2OCc2ccccc2)n1 the results were RAM inhibit 0.2, Yeast lifespan up -8.4, sdo1 growth -1.44, Measles CPE 15.1 and Yeast growth inh -18.6.
COc1ccc(OCc2nnc(SCC(=O)c3c(N)n(C)c(=O)n(C)c3=O)n2-c2ccccc2F)cc1 was read as RAM inhibit 10.8*.
For CC(Sc1nnc(-c2cccs2)n1-c1ccccc1)C(=O)NCc1ccc2c(c1)OCO2 (centres undefined) the results were RAM inhibit 0.7, Yeast lifespan up -6.1, sdo1 growth -1.15, Measles CPE 5.2 and Yeast growth inh -97.8.
Screening Cc1ccc(NC(=O)CSc2nnc(-c3cnccn3)n2Cc2ccco2)cc1 returned RAM inhibit 3.5, Yeast lifespan up -8.8, sdo1 growth -1.03, Measles CPE 1.4 and Yeast growth inh -49.2.
O=C(COc1ccc(Cl)cc1Cl)NCCSc1ccc(Cl)cc1 was read as RAM inhibit 9.0*, Yeast lifespan up -25.4, sdo1 growth -1.53, Measles CPE 4.7 and Yeast growth inh -39.4.
Screening CCOC(=O)C1(CCOc2ccccc2)CCN(Cc2cccc(-n3cccn3)c2)CC1 returned RAM inhibit 2.1.
`Cc1c(C(=O)O)sc2nc(SCC(=O)Nc3ccc(S(=O)(=O)NC(C)(C)C)cc3)[nH]c(=O)c12` gave RAM inhibit 8.5*.
`CCN(CC)C(=O)Cn1nc(-c2ccccc2O)nc1SCC(=O)Nc1ccc(OC)cc1` gave RAM inhibit 0.5, Yeast lifespan up -3.2, sdo1 growth -0.76, Measles CPE 5.4 and Yeast growth inh -16.1.
For O=C1CC(c2cccc(Cl)c2)CC(O)=C1C=Nc1cccc(Cl)c1 (centres undefined) the results were RAM inhibit 5.8, Yeast lifespan up 28.9*, sdo1 growth -1.5, Measles CPE 14.2 and Yeast growth inh -39.5.
`O=C(CN(c1cccc([N+](=O)[O-])c1)S(=O)(=O)c1ccccc1)NCc1ccccc1` gave RAM inhibit 3.6, Yeast lifespan up 2.8, sdo1 growth -0.49, Measles CPE 13.6 and Yeast growth inh -25.4.
Screening Cc1sc(NC(=O)CSc2nnc(C)c(=O)[nH]2)c(C#N)c1C returned RAM inhibit 2.0, Yeast lifespan up -12.2, sdo1 growth 0.77, Measles CPE 12.0 and Yeast growth inh -27.5.
For Cc1c(NC(=O)C(C)Sc2ncnc3ccccc23)c(=O)n(-c2ccccc2)n1C (centres undefined) the results were RAM inhibit 1.0.
`O=C(Cn1nc(Cl)nc1Cl)c1cc2ccccc2oc1=O` gave RAM inhibit -0.3, Yeast lifespan up 41.8*, sdo1 growth -1.58, Measles CPE 1.9 and Yeast growth inh -29.3.
Cc1ccc(OCc2n[nH]c(=S)n2N)cc1C was read as RAM inhibit 2.6.
NC(=O)C1CCN(C(=O)C2c3ccccc3C(=O)N3CCc4ccccc4C23)CC1 (centres undefined) was read as RAM inhibit 0.3, Yeast lifespan up 2.5, sdo1 growth 0.5, Measles CPE 6.9 and Yeast growth inh -28.2.
Screening Cc1nc(SCC(=O)Nc2ccc3c(c2)OCO3)c(C#N)c2c1CCCC2 returned RAM inhibit 4.5, Yeast lifespan up -0.7, sdo1 growth -1.59, Measles CPE 42.2* and Yeast growth inh -64.2.
`Cc1cccc(C(=O)Nc2nc(C)c(C(=O)Nc3ccc4c(c3)CCC4)s2)c1` gave RAM inhibit 8.6*, Yeast lifespan up -15.6, sdo1 growth -0.96, Measles CPE 6.0 and Yeast growth inh -42.1.
O=C1NC(c2ccccn2)Nc2sc3c(c21)CCC3 (centres undefined) was read as RAM inhibit -0.3, Yeast lifespan up -7.9, sdo1 growth 1.03, Measles CPE 7.7 and Yeast growth inh 74.8*.
For CC1=NNC(=O)/C1=C\c1cn(-c2ccccc2)nc1-c1cccs1 the results were RAM inhibit 2.5, Yeast lifespan up -2.0, sdo1 growth -1.88, Measles CPE 0.0 and Yeast growth inh 96.3*.
`c1cnc2c(c1)ccc1cccnc12` gave RAM inhibit 0.3, Yeast lifespan up -9.5, sdo1 growth -0.96, Measles CPE 8.3 and Yeast growth inh 99.4*.
For O=C(CSc1ccc(-c2cccs2)nn1)Nc1ccccc1 the results were RAM inhibit 3.0.
Screening O=C(CSc1nc2cc(Cl)ccc2s1)N1CCN(C(=O)c2ccco2)CC1 returned RAM inhibit 0.0, Yeast lifespan up -12.8, sdo1 growth 0.21, Measles CPE 61.3* and Yeast growth inh -26.5.
Screening O=C(NNC(=O)c1cccnc1SCc1cccc([N+](=O)[O-])c1)c1ccccn1 returned RAM inhibit 2.1, Yeast lifespan up 0.3, sdo1 growth -1.24, Measles CPE 3.1 and Yeast growth inh -20.7.
For COc1ccc(CC2S/C(=N/N=C/c3ccc(O)cc3)NC2=O)cc1 (centres undefined) the results were RAM inhibit 5.1.
c1ccc2c(c1)oc1c(NCC3CCCO3)ncnc12 (centres undefined) was read as RAM inhibit 0.1, Yeast lifespan up -25.7, sdo1 growth 0.67, Measles CPE 2.6 and Yeast growth inh -12.4.
Screening Cc1ccc[n+](CC(=O)c2cc3ccccc3oc2=O)c1 returned RAM inhibit 2.6, Yeast lifespan up 36.3*, sdo1 growth 0.78, Measles CPE 2.0 and Yeast growth inh -25.8.

Screening data (PubChem)
